Measurements: ChEMBL document CHEMBL1817556, “Substituted lactam and cyclic azahemiacetals modulate Pseudomonas aeruginosa quorum sensing” (Bioorg Med Chem, 2011)

How the values were obtained:
[1] = target: T1, Acyl-homoserine-lactone synthase (Pseudomonas aeruginosa (strain ATCC 15692 / PAO1 / 1C / PRS 101 / LMG12228)) (UniProt P33883); assay: Modulation of Pseudomonas aeruginosa lacZ-fused lasI expressed in Escherichia coli DH5alpha co-expressing pBAD-lasR at 0.002 mM after 3 hrs by beta-galactosidase assay relative to control
T1 sequence (whole entry): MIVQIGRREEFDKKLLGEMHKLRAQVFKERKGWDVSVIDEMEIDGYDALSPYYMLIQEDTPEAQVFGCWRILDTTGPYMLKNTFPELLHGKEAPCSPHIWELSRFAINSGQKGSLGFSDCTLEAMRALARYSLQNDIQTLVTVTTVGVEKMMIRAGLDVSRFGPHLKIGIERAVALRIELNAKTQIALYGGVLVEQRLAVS
Procedure, shortened: (§1)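 E. coli DH5α carrying pSC11 (PlasI-lacZ translational fusion) and pJN105L (PBAD-lasR) was grown overnight in LB with ampicillin (100 μg/ml) and gentamicin (15 μg/ml), then diluted to OD600 0.150. Arabinose (0.2% w/v), 3-oxo-C12-AHL (2 μM) and test compound or DMSO were added. Cultures were shaken 3 h at 37 °C. β-Galactosidase activity was read in Miller units and expressed as % of the solvent sample. Triplicates per biological replicate, repeated at least twice; paired two-tailed t-test.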

[2] = target: 3-(3-hydroxydecanoyloxy)decanoate synthase (Pseudomonas aeruginosa (strain ATCC 15692 / PAO1 / 1C / PRS 101 / LMG12228)) (UniProt Q51559); assay: Modulation of Pseudomonas aeruginosa lacZ-fused rhlA expressed in Escherichia coli DH5alpha co-expressing Ptac-rhlR assessed as C4-AHL-induced effect at 0.60 mM after 4 hrs by beta-galactosidase assay relative to control
Procedure, shortened: (§2)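 E. coli DH5α carrying pECP61.5 (Ptac-rhlR, PrhlA-lacZ), grown overnight in LB with ampicillin 100 μg/ml and diluted to OD600 0.150. At OD600 1.0, 1 mM IPTG, 2 μM C4-HSL and compound or DMSO were added. Cultures were shaken 4 h at 37 °C, then β-galactosidase was read in Miller units. Activity is % of solvent sample, from triplicates per biological replicate, with at least two repeats.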

[3] = target: 3-(3-hydroxydecanoyloxy)decanoate synthase (Pseudomonas aeruginosa (strain ATCC 15692 / PAO1 / 1C / PRS 101 / LMG12228)) (UniProt Q51559); assay: Modulation of Pseudomonas aeruginosa lacZ-fused rhlA expressed in Escherichia coli DH5alpha co-expressing Ptac-rhlR assessed as C4-AHL-induced effect at 0.40 mM after 4 hrs by beta-galactosidase assay relative to control
Procedure, shortened: (§3)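 rhl reporter: E. coli DH5α carrying pECP61.5 (Ptac-rhlR, PrhlA-lacZ) was grown overnight in LB with ampicillin (100 μg/ml) only, then diluted to OD600 0.150. It was induced with 1 mM IPTG, and 2 μM C4-HSL plus compound or DMSO were added at OD600 1.0. Cultures were shaken 4 h at 37 °C. β-Galactosidase activity was read in Miller units as % of the solvent sample. Triplicates per biological replicate, at least two repeats; paired two-tailed t-test.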

[4] = target: 3-(3-hydroxydecanoyloxy)decanoate synthase (Pseudomonas aeruginosa (strain ATCC 15692 / PAO1 / 1C / PRS 101 / LMG12228)) (UniProt Q51559); assay: Modulation of Pseudomonas aeruginosa lacZ-fused rhlA expressed in Escherichia coli DH5alpha co-expressing Ptac-rhlR assessed as C4-AHL-induced effect at 0.80 mM after 4 hrs by beta-galactosidase assay relative to control; procedure, shortened: as §2
[5] = target: T1, Acyl-homoserine-lactone synthase (Pseudomonas aeruginosa (strain ATCC 15692 / PAO1 / 1C / PRS 101 / LMG12228)); assay: Modulation of Pseudomonas aeruginosa lacZ-fused lasI expressed in Escherichia coli DH5alpha co-expressing pBAD-lasR assessed as 3-oxo-C12-AHL-induced effect at 0.20 mM after 3 hrs by beta-galactosidase assay relative to control; procedure, shortened: as §1
[6] = target: T1, Acyl-homoserine-lactone synthase (Pseudomonas aeruginosa (strain ATCC 15692 / PAO1 / 1C / PRS 101 / LMG12228)); assay: Modulation of Pseudomonas aeruginosa lacZ-fused lasI expressed in Escherichia coli DH5alpha co-expressing pBAD-lasR assessed as 3-oxo-C12-AHL-induced effect at 0.40 mM after 3 hrs by beta-galactosidase assay relative to control; procedure, shortened: as §1
[7] = target: T1, Acyl-homoserine-lactone synthase (Pseudomonas aeruginosa (strain ATCC 15692 / PAO1 / 1C / PRS 101 / LMG12228)); assay: Modulation of Pseudomonas aeruginosa lacZ-fused lasI expressed in Escherichia coli DH5alpha co-expressing pBAD-lasR assessed as 3-oxo-C12-AHL-induced effect at 0.80 mM after 3 hrs by beta-galactosidase assay relative to control; procedure, shortened: as §1
[8] = target: T1, Acyl-homoserine-lactone synthase (Pseudomonas aeruginosa (strain ATCC 15692 / PAO1 / 1C / PRS 101 / LMG12228)); assay: Modulation of Pseudomonas aeruginosa lacZ-fused lasI expressed in Escherichia coli DH5alpha co-expressing pBAD-lasR assessed as 3-oxo-C12-AHL-induced effect at 0.60 mM after 3 hrs by beta-galactosidase assay relative to control; procedure, shortened: as §1
[9] = target: 3-(3-hydroxydecanoyloxy)decanoate synthase (Pseudomonas aeruginosa (strain ATCC 15692 / PAO1 / 1C / PRS 101 / LMG12228)) (UniProt Q51559); assay: Modulation of Pseudomonas aeruginosa lacZ-fused rhlA expressed in Escherichia coli DH5alpha co-expressing Ptac-rhlR assessed as C4-AHL-induced effect at 0.20 mM after 4 hrs by beta-galactosidase assay relative to control; procedure, shortened: as §3
[10] = target: 3-(3-hydroxydecanoyloxy)decanoate synthase (Pseudomonas aeruginosa (strain ATCC 15692 / PAO1 / 1C / PRS 101 / LMG12228)) (UniProt Q51559); assay: Modulation of Pseudomonas aeruginosa lacZ-fused rhlA expressed in Escherichia coli DH5alpha co-expressing Ptac-rhlR assessed as C4-AHL-induced effect at 0.50 mM after 4 hrs by beta-galactosidase assay relative to control; procedure, shortened: as §3
[11] = target: T1, Acyl-homoserine-lactone synthase (Pseudomonas aeruginosa (strain ATCC 15692 / PAO1 / 1C / PRS 101 / LMG12228)); assay: Modulation of Pseudomonas aeruginosa lacZ-fused lasI expressed in Escherichia coli DH5alpha co-expressing pBAD-lasR assessed as 3-oxo-C12-AHL-induced effect at 0.50 mM after 3 hrs by beta-galactosidase assay relative to control; procedure, shortened: as §1
[12] = target: 3-(3-hydroxydecanoyloxy)decanoate synthase (Pseudomonas aeruginosa (strain ATCC 15692 / PAO1 / 1C / PRS 101 / LMG12228)) (UniProt Q51559); assay: Modulation of Pseudomonas aeruginosa lacZ-fused rhlA expressed in Escherichia coli DH5alpha co-expressing Ptac-rhlR assessed as C4-AHL-induced effect at 0.66 mM after 4 hrs by beta-galactosidase assay relative to control; procedure, shortened: as §2
[13] = target: T1, Acyl-homoserine-lactone synthase (Pseudomonas aeruginosa (strain ATCC 15692 / PAO1 / 1C / PRS 101 / LMG12228)); assay: Modulation of Pseudomonas aeruginosa lacZ-fused lasI expressed in Escherichia coli DH5alpha co-expressing pBAD-lasR assessed as 3-oxo-C12-AHL-induced effect at 0.17 mM after 3 hrs by beta-galactosidase assay relative to control; procedure, shortened: as §1
[14] = target: T1, Acyl-homoserine-lactone synthase (Pseudomonas aeruginosa (strain ATCC 15692 / PAO1 / 1C / PRS 101 / LMG12228)); assay: Modulation of Pseudomonas aeruginosa lacZ-fused lasI expressed in Escherichia coli DH5alpha co-expressing pBAD-lasR assessed as 3-oxo-C12-AHL-induced effect at 0.66 mM after 3 hrs by beta-galactosidase assay relative to control; procedure, shortened: as §1
[15] = target: T1, Acyl-homoserine-lactone synthase (Pseudomonas aeruginosa (strain ATCC 15692 / PAO1 / 1C / PRS 101 / LMG12228)); assay: Modulation of Pseudomonas aeruginosa lacZ-fused lasI expressed in Escherichia coli DH5alpha co-expressing pBAD-lasR assessed as 3-oxo-C12-AHL-induced effect at 0.33 mM after 3 hrs by beta-galactosidase assay relative to control; procedure, shortened: as §1
[16] = target: 3-(3-hydroxydecanoyloxy)decanoate synthase (Pseudomonas aeruginosa (strain ATCC 15692 / PAO1 / 1C / PRS 101 / LMG12228)) (UniProt Q51559); assay: Modulation of Pseudomonas aeruginosa lacZ-fused rhlA expressed in Escherichia coli DH5alpha co-expressing Ptac-rhlR assessed as C4-AHL-induced effect at 0.17 mM after 4 hrs by beta-galactosidase assay relative to control; procedure, shortened: as §3
[17] = target: 3-(3-hydroxydecanoyloxy)decanoate synthase (Pseudomonas aeruginosa (strain ATCC 15692 / PAO1 / 1C / PRS 101 / LMG12228)) (UniProt Q51559); assay: Modulation of Pseudomonas aeruginosa lacZ-fused rhlA expressed in Escherichia coli DH5alpha co-expressing Ptac-rhlR assessed as C4-AHL-induced effect at 0.33 mM after 4 hrs by beta-galactosidase assay relative to control; procedure, shortened: as §3
[18] = target: T2, Transcriptional activator protein LasR (Pseudomonas aeruginosa (strain ATCC 15692 / PAO1 / 1C / PRS 101 / LMG12228), UniProt P25084); assay: Inhibition of Pseudomonas aeruginosa LasR
T2 sequence (P25084 whole entry): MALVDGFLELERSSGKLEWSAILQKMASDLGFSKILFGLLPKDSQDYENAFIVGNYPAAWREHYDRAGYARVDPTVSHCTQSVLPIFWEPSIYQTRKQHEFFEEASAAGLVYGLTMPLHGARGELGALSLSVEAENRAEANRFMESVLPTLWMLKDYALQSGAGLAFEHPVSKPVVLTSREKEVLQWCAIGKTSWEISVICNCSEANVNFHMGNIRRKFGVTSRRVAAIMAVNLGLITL

[19] = target: 3-(3-hydroxydecanoyloxy)decanoate synthase (Pseudomonas aeruginosa (strain ATCC 15692 / PAO1 / 1C / PRS 101 / LMG12228)) (UniProt Q51559); assay: Modulation of Pseudomonas aeruginosa lacZ-fused rhlA expressed in Escherichia coli DH5alpha co-expressing Ptac-rhlR assessed as C4-AHL-induced effect at 0.34 mM after 4 hrs by beta-galactosidase assay relative to control; procedure, shortened: as §3
[20] = target: T1, Acyl-homoserine-lactone synthase (Pseudomonas aeruginosa (strain ATCC 15692 / PAO1 / 1C / PRS 101 / LMG12228)); assay: Modulation of Pseudomonas aeruginosa lacZ-fused lasI expressed in Escherichia coli DH5alpha co-expressing pBAD-lasR assessed as 3-oxo-C12-AHL-induced effect at 0.34 mM after 3 hrs by beta-galactosidase assay relative to control; procedure, shortened: as §1
[21] = target: T1, Acyl-homoserine-lactone synthase (Pseudomonas aeruginosa (strain ATCC 15692 / PAO1 / 1C / PRS 101 / LMG12228)); assay: Modulation of Pseudomonas aeruginosa lacZ-fused lasI expressed in Escherichia coli DH5alpha co-expressing pBAD-lasR assessed as 3-oxo-C12-AHL-induced effect at 0.69 mM after 3 hrs by beta-galactosidase assay relative to control; procedure, shortened: as §1
[22] = target: 3-(3-hydroxydecanoyloxy)decanoate synthase (Pseudomonas aeruginosa (strain ATCC 15692 / PAO1 / 1C / PRS 101 / LMG12228)) (UniProt Q51559); assay: Modulation of Pseudomonas aeruginosa lacZ-fused rhlA expressed in Escherichia coli DH5alpha co-expressing Ptac-rhlR assessed as C4-AHL-induced effect at 0.52 mM after 4 hrs by beta-galactosidase assay relative to control; procedure, shortened: as §3
[23] = target: T1, Acyl-homoserine-lactone synthase (Pseudomonas aeruginosa (strain ATCC 15692 / PAO1 / 1C / PRS 101 / LMG12228)); assay: Modulation of Pseudomonas aeruginosa lacZ-fused lasI expressed in Escherichia coli DH5alpha co-expressing pBAD-lasR assessed as 3-oxo-C12-AHL-induced effect at 0.52 mM after 3 hrs by beta-galactosidase assay relative to control; procedure, shortened: as §1
[24] = target: 3-(3-hydroxydecanoyloxy)decanoate synthase (Pseudomonas aeruginosa (strain ATCC 15692 / PAO1 / 1C / PRS 101 / LMG12228)) (UniProt Q51559); assay: Modulation of Pseudomonas aeruginosa lacZ-fused rhlA expressed in Escherichia coli DH5alpha co-expressing Ptac-rhlR assessed as C4-AHL-induced effect at 0.69 mM after 4 hrs by beta-galactosidase assay relative to control; procedure, shortened: as §2

CCCCCCCCCC(=O)CC(=O)N[C@H]1CCOC1=O
Activity [1]: 100%

CCCCCCSC[C@H]1NC(O)[C@H](O)[C@@H]1O (mixture of isomers)
Activity [2]: 109%
Activity [3]: 105%
Activity [4]: 116%
Activity [5]: 84%
Activity [6]: 68%
Activity [7]: 42%
Activity [8]: 51%
Activity [9]: 94%

CCCCCCCCCCCCSC[C@@H]1CCC(O)N1 (mixture of isomers)
Activity [10]: 91%
Activity [11]: 45%
Activity [12]: 96%
Activity [13]: 72%
Activity [14]: 34%
Activity [15]: 56%
Activity [16]: 98%
Activity [17]: 93%

CCCCCCCCCCCC(=O)N[C@H]1CCSC1=O
IC50 [18]: 40 nM

CCCCCCCCCSC[C@H]1NC(O)[C@H](O)[C@@H]1O (mixture of isomers)
Activity [19]: 127%
Activity [20]: 78%
Activity [13]: 78%
Activity [21]: 53%
Activity [22]: 116%
Activity [16]: 98%
Activity [23]: 71%
Activity [24]: 121%
